Reference: ChEMBL document CHEMBL1143884, “Pyrimidine-based inhibitors of CaMKIIdelta” (Bioorg Med Chem Lett, 2008)

Legend:
[1] = target: T1, Calcium/calmodulin-dependent protein kinase type II subunit delta (Homo sapiens, UniProt Q13557); assay: Inhibition of cloned CaMK2delta
Procedure, shortened: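 Radiometric filter-binding assay. Recombinant CaMKIIδ in 50 mM PIPES pH 7, 0.2 mg/ml BSA, 1 mM DTT, preincubated with inhibitor. Reaction started with buffer containing MgCl2, ATP, CaCl2, calmodulin, [His5]Autocamtide-2 substrate and [γ-33P]ATP, run 3 min at RT. Stopped on P81 phosphocellulose filter, washed with 1% phosphoric acid, counted by scintillation.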

[2] = target: T1, Calcium/calmodulin-dependent protein kinase type II subunit delta; assay: Inhibition of CaMK2delta-mediated vimentin phosphorylation in human HL2 cells at 5 uM after 1 hr by ELISA; format: cell-based
[3] = target: T1, Calcium/calmodulin-dependent protein kinase type II subunit delta; assay: Inhibition of CaMK2delta-mediated vimentin phosphorylation in human HL2 cells after 1 hr by ELISA; format: cell-based
Procedure, shortened: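 HL-2 cells preincubated 1 h at 37 °C with inhibitor at increasing concentrations, then CaMKII activated with ionomycin for 15 min at 37 °C. Cells lysed in ice-cold lysis buffer and frozen at −80 °C before read-out.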

T1 sequence (Q13557 whole entry): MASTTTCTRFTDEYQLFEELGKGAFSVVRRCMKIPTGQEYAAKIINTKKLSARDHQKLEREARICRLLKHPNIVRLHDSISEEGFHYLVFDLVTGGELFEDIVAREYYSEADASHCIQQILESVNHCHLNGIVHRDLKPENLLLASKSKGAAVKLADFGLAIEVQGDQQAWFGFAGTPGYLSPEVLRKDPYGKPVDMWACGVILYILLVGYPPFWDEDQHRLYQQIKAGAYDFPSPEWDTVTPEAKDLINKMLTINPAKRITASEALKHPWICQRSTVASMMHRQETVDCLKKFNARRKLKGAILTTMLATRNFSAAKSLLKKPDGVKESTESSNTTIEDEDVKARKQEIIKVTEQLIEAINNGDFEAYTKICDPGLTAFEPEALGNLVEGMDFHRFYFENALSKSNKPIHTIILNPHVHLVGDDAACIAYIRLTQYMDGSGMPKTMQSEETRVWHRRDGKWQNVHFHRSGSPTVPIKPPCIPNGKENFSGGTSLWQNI

| SMILES | IC50 [1] [nM] | inhibition [2] [%] | IC50 [3] [nM] |
| --- | --- | --- | --- |
| Clc1cccc(Nc2nccc(-c3cccc(N4CCCCC4)c3)n2)c1 | 930 | – | – |
| C[C@H](Nc1cc(Nc2nccc(-c3cccc(F)c3)n2)ccn1)c1ccccc1 | 1280 | – | – |
| COC(=O)c1ccc(-c2ccnc(Nc3ccnc(N[C@@H](C)c4ccccc4)c3)n2)cc1 | 1690 | – | – |
| C[C@H](Nc1cc(Nc2nccc(-c3cccc(-c4ccccc4)c3)n2)ccn1)c1ccccc1 | 3140 | – | – |
| C[C@H](Nc1cc(Nc2nccc(-c3cccc(C(=O)O)c3)n2)ccn1)c1ccccc1 | 13000 | – | – |
| COC(=O)c1ccc(-c2ccnc(Nc3ccccc3)n2)cc1 | > 20000 | 0 | – |
| Cc1cccc(-c2ccnc(Nc3ccnc(N[C@@H](C)c4ccccc4)c3)n2)c1 | 920 | – | – |
| C[C@H](Nc1cc(Nc2nccc(-c3ccc(N(C)C)cc3)n2)ccn1)c1ccccc1 | 2220 | – | – |
| C[C@H](Nc1cc(Nc2nccc(-c3ccc(CC(=O)O)cc3)n2)ccn1)c1ccccc1 | 3420 | – | – |
| CNC(=O)c1ccc(-c2ccnc(Nc3ccccc3)n2)cc1 | > 20000 | – | – |
| C[C@H](Nc1cc(Nc2nccc(-c3ccc(-c4nnn[nH]4)cc3)n2)ccn1)c1ccccc1 | 2260 | – | – |
| C[C@H](Nc1cc(Nc2nccc(-c3ccc(Cl)cc3)n2)ccn1)c1ccccc1 | 2870 | – | – |
| O=C(O)Cc1ccc(-c2ccnc(Nc3ccccc3)n2)cc1 | > 20000 | – | – |

The next molecules have a lower IC50 [1] than those just listed; values first:

| IC50 [1] [nM] | inhibition [2] [%] | IC50 [3] [nM] | SMILES |
| --- | --- | --- | --- |
| 770 | 0 | – | c1ccc(Nc2nccc(-c3ccc(-c4nnn[nH]4)cc3)n2)cc1 |
| 210 | – | – | C[C@H](Nc1cc(Nc2nccc(-c3ccc(C(=O)O)cc3)n2)ccn1)c1ccccc1 |
| 660 | – | – | Nc1cccc(-c2ccnc(Nc3cccc(Cl)c3)n2)c1 |
| 42 | 0 | – | O=C(O)c1ccc(-c2ccnc(Nc3cccc(Cl)c3)n2)cc1 |
| 66 | – | – | Nc1cc(Nc2nccc(-c3ccc(C(=O)O)cc3)n2)ccn1 |
| 12 | – | 110 | NCCNc1cccc(-c2ccnc(Nc3cccc(Cl)c3)n2)c1 |
| 240 | – | – | Clc1cccc(Nc2nccc(-c3cccc(N4CCOCC4)c3)n2)c1 |
| 64 | 0 | – | O=C(O)c1ccc(-c2ccnc(Nc3ccccc3)n2)cc1 |
| 9 | – | 320 | Clc1cccc(Nc2nccc(-c3cccc(N4CCNCC4)c3)n2)c1 |
| 290 | 90 | – | O=C(NO)c1ccc(-c2ccnc(Nc3ccccc3)n2)cc1 |
| 720 | – | – | CNC(=O)c1ccc(-c2ccnc(Nc3ccnc(N[C@@H](C)c4ccccc4)c3)n2)cc1 |
| 170 | – | – | C[C@H](Nc1cc(Nc2nccc(-c3ccc(C(=O)NO)cc3)n2)ccn1)c1ccccc1 |
| 390 | – | – | O=C(O)c1ccc(-c2ccnc(Nc3ccncc3)n2)cc1 |
